Test results from ChEMBL document CHEMBL3108692, “Potent Targeting of the STAT3 Protein in Brain Cancer Stem Cells: A Promising Route for Treating Glioblastoma” (ACS Med Chem Lett, 2013).
The source made the active and inactive calls. The rule behind the calls is not given here.

Columns and labels:
[1] = biological target: T1, Signal transducer and activator of transcription 3 (Homo sapiens, UniProt P40763); test: Competitive binding affinity to STAT3 SH2 domain (unknown origin) assessed as inhibition of interaction with FAMpYLPQTV after 15 to 30 mins by fluorescent polarization assay
[2] = Cytotoxicity against human 84EF cells assessed as cell viability after 3 days by Alamar Blue assay; conditions: 72 h
[3] = Cytotoxicity against human 25EF cells assessed as cell viability after 3 days by Alamar Blue assay; conditions: 72 h
[4] = Cytotoxicity against human 67EF cells assessed as cell viability after 3 days by Alamar Blue assay; conditions: 72 h
[5] = Cytotoxicity against human 30M cells assessed as cell viability after 3 days by Alamar Blue assay; conditions: 72 h
cells = conditions: Homo sapiens, 72 h
[6] = Cytotoxicity against human 73EF cells assessed as cell viability after 3 days by Alamar Blue assay; conditions: 72 h
[7] = biological target: T1, Signal transducer and activator of transcription 3; test: Inhibition of STAT3 phosphorylation at Y705 in human 147EF cells at 0.1 to 1 uM after 3 hrs by Western blotting analysis; format: cell-based
[8] = biological target: Tyrosine-protein kinase JAK2 (Homo sapiens) (UniProt O60674); test: Inhibition of JAK2 (unknown origin) SH2 domain expressed in HEK293 cells at 500 nM preincubated for 1 hr followed by compound washout measured after 30 mins by qPCR analysis; format: cell-based
[9] = biological target: Epidermal growth factor receptor (Homo sapiens) (UniProt P00533); test: Inhibition of EGFR in human 147EF cells after 6 hrs by Western blotting analysis; format: cell-based
Homo sapiens [10] = organism: Homo sapiens; test: Inhibition of AKT phosphorylation in human 147EF cells at 0.1 to 1 uM after 3 hrs by Western blotting analysis; format: cell-based
Mus musculus = test: In vivo inhibition of STAT3 phosphorylation in tumor of NOD-SCID mouse xenografted with human BT73 cells at 10 mg/kg, ip administered as 4 days on/3 days off schedule measured 2 hrs post last dose; format: functional, organism-based; design: dose 10 mg/kg
Outline: (§1)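 Mice were NOD-SCID with orthotopic BT73 human glioma xenografts. Starting on day 7, they received 10 intraperitoneal doses of 10 mg/kg or vehicle on a 4 days on/3 days off schedule. Animals were killed 2 h after the last dose and brain tumors excised. Read-outs were hematoxylin/eosin staining for tumor cellularity and immunohistochemistry for pSTAT3, Ki67 (proliferation) and TUNEL (apoptosis).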

[11] = biological target: Platelet-derived growth factor receptor beta (Homo sapiens) (UniProt P09619); test: Inhibition of PDGFRB (unknown origin) at 10 uM by enzymatic assay
[12] = biological target: Platelet-derived growth factor receptor beta (Homo sapiens) (UniProt P09619); test: Inhibition of PDGFRB (unknown origin) expressed in HEK293 cells at 500 nM preincubated for 1 hr followed by compound washout measured after 30 mins by qPCR analysis relative to control; format: cell-based
[13] = Cytotoxicity against HF2003 cells assessed as cell viability at 5 uM after 3 days by Alamar Blue assay; format: cell-based; conditions: human, 72 h
Outline: (§2)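 Normal human fetal astrocytes (healthy, non-tumor cells) were exposed to compounds at concentrations up to 5 μM, with viability as the cytotoxicity read-out.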

[14] = Cytotoxicity against human 30M cells assessed as cell viability after 8 days by Alamar Blue assay; format: functional, cell-based; conditions: 192 h
[15] = biological target: Tyrosine-protein kinase Fyn (Homo sapiens) (UniProt P06241); test: Inhibition of FYN (unknown origin) SH3 domain expressed in HEK293 cells at 500 nM preincubated for 1 hr followed by compound washout measured after 30 mins by qPCR analysis; format: cell-based
[16] = biological target: Tyrosine-protein kinase JAK1 (Homo sapiens) (UniProt P23458); test: Inhibition of JAK1 (unknown origin) SH2 domain expressed in HEK293 cells at 500 nM preincubated for 1 hr followed by compound washout measured after 30 mins by qPCR analysis; format: cell-based
BT73 [17] = test: Antitumor activity against human BT73 cells xenografted in NOD-SCID mouse assessed as decrease in tumor size at 10 mg/kg, ip administered as 4 days on/3 days off schedule measured 2 hrs post last dose by hematoxylin/eosin staining; format: functional, organism-based; design: dose 10 mg/kg; outline: as §1
[18] = biological target: Mitogen-activated protein kinase 3 (Homo sapiens) (UniProt P27361); test: Inhibition of ERK1 (unknown origin) at 5 uM after 120 mins
BT73 [19] = test: Antitumor activity against human BT73 cells xenografted in NOD-SCID mouse assessed as induction of apoptosis in tumor at 10 mg/kg, ip administered as 4 days on/3 days off schedule measured 2 hrs post last dose by TUNEL assay; format: functional, organism-based; design: dose 10 mg/kg; outline: as §1
[20] = biological target: T1, Signal transducer and activator of transcription 3; test: Inhibition of STAT3 phosphorylation at Y705 in human 73M cells at 1 uM; format: cell-based
Outline: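 Human 73M glioblastoma brain tumour stem cells were exposed to the inhibitor alongside the JAK2 inhibitor reference WP1066. Activated STAT3 was then read out by Western blot for STAT3 phosphorylated at Y705.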

BT73 [21] = test: Antitumor activity against human BT73 cells xenografted in NOD-SCID mouse assessed as tumor growth inhibition by measuring downregulation of Ki67 protein expression at 10 mg/kg, ip administered as 4 days on/3 days off schedule measured 2 hrs post last dose; format: functional, organism-based; design: dose 10 mg/kg; outline: as §1
[22] = biological target: Proto-oncogene tyrosine-protein kinase Src (Homo sapiens) (UniProt P12931); test: Inhibition of c-Src (unknown origin) at 5 uM after 120 mins relative to control
[23] = biological target: RAC-alpha serine/threonine-protein kinase (Homo sapiens) (UniProt P31749); test: Inhibition of AKT1 (unknown origin) at 5 uM after 120 mins
Homo sapiens [24] = organism: Homo sapiens; test: Induction of apoptosis in human 147EF cells assessed as PARP cleavage at 0.1 to 1 uM after 3 hrs by Western blotting analysis; format: functional, cell-based
[25] = biological target: Tyrosine-protein kinase JAK1 (Homo sapiens) (UniProt P23458); test: Inhibition of JAK1 (unknown origin) at 5 uM after 120 mins
Homo sapiens [26] = organism: Homo sapiens; test: Inhibition of AKT in human 147EF cells after 6 hrs by Western blotting analysis; format: cell-based
[27] = Cytotoxicity against HF2006 cells assessed as cell viability at 5 uM after 3 days by Alamar Blue assay; format: cell-based; conditions: human, 72 h; outline: as §2
[28] = biological target: Tyrosine-protein kinase JAK2 (Homo sapiens) (UniProt O60674); test: Inhibition of JAK2 (unknown origin) at 5 uM after 120 mins relative to control
[29] = Cytotoxicity against human 73M cells assessed as cell viability after 8 days by Alamar Blue assay; format: functional, cell-based; conditions: 192 h
[30] = biological target: Tyrosine-protein kinase Fes/Fps (Homo sapiens) (UniProt P07332); test: Inhibition of FES (unknown origin) SH3 domain expressed in HEK293 cells at 500 nM preincubated for 1 hr followed by compound washout measured after 30 mins by qPCR analysis; format: cell-based
[31] = biological target: Tyrosine-protein kinase Fer (Homo sapiens) (UniProt P16591); test: Inhibition of FER (unknown origin) SH3 domain expressed in HEK293 cells at 500 nM preincubated for 1 hr followed by compound washout measured after 30 mins by qPCR analysis; format: cell-based
[32] = biological target: Proto-oncogene tyrosine-protein kinase Src (Homo sapiens) (UniProt P12931); test: Inhibition of Src in human 147EF cells after 6 hrs by Western blotting analysis; format: cell-based
[33] = biological target: T2, Signal transducer and activator of transcription 5A (Homo sapiens, UniProt P42229); test: Binding affinity to His-tagged STAT5 (unknown origin) by SPR spectroscopic analysis
T2 sequence (P42229 whole entry): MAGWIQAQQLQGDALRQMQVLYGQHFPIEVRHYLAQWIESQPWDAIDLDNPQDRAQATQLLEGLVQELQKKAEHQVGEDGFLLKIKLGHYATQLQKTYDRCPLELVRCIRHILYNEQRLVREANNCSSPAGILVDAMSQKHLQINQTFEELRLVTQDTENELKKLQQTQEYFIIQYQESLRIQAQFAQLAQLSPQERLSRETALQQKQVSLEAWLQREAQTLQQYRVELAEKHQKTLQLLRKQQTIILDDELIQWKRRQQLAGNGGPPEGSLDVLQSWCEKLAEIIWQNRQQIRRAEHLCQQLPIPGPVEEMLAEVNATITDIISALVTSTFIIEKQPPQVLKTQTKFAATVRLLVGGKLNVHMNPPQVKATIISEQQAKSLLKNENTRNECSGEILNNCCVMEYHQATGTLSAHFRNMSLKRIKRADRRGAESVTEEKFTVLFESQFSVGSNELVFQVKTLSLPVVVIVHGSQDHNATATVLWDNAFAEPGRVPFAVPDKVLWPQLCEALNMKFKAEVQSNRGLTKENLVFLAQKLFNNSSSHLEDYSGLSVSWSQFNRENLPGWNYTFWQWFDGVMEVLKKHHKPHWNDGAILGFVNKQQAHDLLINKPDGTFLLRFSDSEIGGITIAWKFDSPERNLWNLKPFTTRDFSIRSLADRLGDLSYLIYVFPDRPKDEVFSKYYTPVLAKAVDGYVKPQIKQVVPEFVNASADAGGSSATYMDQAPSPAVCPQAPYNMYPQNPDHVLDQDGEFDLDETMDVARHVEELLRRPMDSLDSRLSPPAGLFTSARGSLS
Outline: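 SPR binding to STAT3 and STAT5 proteins was run at several analyte concentrations: 5.000, 1.667, 0.556 and 0.185 μM.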

Homo sapiens [34] = organism: Homo sapiens; test: Inhibition of MAPK in human 147EF cells after 6 hrs by Western blotting analysis; format: cell-based
[35] = biological target: Tyrosine-protein kinase JAK2 (Homo sapiens) (UniProt O60674); test: Inhibition of JAK2 in human 147EF cells after 6 hrs by Western blotting analysis; format: cell-based

Sequence of Tyrosine-protein kinase JAK2 (Homo sapiens) (O60674 whole entry, the tested form may be a part): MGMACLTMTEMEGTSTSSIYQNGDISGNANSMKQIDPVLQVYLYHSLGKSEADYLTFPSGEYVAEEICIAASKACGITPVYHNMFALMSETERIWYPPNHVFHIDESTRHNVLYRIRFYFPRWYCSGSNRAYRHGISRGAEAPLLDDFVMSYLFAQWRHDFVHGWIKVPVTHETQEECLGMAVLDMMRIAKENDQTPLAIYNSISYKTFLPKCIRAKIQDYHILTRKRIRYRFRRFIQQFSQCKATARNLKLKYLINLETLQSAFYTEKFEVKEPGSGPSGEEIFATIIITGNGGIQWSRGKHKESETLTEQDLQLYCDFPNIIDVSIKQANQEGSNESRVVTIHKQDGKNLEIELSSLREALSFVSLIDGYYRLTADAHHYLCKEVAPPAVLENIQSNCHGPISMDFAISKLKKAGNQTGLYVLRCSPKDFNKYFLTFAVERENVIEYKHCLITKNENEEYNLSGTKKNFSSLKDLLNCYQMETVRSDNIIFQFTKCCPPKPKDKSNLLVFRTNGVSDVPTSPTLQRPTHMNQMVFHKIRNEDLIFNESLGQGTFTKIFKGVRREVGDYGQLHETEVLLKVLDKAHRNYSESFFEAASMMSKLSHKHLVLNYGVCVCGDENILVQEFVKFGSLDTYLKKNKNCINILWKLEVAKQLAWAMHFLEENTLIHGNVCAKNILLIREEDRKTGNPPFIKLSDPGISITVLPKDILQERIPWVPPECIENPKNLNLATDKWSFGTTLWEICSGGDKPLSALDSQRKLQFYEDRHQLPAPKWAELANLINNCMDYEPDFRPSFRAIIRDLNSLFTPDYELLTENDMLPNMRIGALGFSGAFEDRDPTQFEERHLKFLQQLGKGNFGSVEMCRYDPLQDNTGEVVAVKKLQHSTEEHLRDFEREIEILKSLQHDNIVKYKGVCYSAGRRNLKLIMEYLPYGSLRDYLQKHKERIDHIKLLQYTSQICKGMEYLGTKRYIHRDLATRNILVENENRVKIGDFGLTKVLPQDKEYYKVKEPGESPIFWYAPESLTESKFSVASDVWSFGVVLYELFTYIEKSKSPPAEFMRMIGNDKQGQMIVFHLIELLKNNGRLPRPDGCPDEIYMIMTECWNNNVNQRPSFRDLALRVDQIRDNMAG
T1 sequence (P40763 whole entry, the tested form may be a part): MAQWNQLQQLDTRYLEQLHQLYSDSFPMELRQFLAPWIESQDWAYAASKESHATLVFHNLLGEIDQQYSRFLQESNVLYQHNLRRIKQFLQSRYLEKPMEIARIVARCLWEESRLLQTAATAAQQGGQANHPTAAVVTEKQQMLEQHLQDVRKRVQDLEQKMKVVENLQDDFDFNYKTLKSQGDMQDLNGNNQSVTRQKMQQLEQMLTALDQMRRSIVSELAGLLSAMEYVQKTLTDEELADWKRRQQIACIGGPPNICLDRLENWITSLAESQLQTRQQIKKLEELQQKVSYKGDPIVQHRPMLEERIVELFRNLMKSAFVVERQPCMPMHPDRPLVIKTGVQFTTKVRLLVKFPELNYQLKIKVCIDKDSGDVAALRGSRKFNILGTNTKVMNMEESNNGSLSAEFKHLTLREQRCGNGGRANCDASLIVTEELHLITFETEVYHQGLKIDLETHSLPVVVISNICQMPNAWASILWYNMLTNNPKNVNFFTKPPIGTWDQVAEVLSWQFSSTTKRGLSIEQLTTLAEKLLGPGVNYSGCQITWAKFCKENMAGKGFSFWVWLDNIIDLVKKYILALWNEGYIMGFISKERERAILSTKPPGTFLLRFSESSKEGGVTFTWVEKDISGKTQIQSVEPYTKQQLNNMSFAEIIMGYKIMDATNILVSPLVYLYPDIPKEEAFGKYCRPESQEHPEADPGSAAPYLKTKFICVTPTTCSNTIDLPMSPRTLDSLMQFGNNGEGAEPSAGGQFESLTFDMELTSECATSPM
Sequence of Tyrosine-protein kinase JAK1 (Homo sapiens) (P23458 whole entry, the tested form may be a part): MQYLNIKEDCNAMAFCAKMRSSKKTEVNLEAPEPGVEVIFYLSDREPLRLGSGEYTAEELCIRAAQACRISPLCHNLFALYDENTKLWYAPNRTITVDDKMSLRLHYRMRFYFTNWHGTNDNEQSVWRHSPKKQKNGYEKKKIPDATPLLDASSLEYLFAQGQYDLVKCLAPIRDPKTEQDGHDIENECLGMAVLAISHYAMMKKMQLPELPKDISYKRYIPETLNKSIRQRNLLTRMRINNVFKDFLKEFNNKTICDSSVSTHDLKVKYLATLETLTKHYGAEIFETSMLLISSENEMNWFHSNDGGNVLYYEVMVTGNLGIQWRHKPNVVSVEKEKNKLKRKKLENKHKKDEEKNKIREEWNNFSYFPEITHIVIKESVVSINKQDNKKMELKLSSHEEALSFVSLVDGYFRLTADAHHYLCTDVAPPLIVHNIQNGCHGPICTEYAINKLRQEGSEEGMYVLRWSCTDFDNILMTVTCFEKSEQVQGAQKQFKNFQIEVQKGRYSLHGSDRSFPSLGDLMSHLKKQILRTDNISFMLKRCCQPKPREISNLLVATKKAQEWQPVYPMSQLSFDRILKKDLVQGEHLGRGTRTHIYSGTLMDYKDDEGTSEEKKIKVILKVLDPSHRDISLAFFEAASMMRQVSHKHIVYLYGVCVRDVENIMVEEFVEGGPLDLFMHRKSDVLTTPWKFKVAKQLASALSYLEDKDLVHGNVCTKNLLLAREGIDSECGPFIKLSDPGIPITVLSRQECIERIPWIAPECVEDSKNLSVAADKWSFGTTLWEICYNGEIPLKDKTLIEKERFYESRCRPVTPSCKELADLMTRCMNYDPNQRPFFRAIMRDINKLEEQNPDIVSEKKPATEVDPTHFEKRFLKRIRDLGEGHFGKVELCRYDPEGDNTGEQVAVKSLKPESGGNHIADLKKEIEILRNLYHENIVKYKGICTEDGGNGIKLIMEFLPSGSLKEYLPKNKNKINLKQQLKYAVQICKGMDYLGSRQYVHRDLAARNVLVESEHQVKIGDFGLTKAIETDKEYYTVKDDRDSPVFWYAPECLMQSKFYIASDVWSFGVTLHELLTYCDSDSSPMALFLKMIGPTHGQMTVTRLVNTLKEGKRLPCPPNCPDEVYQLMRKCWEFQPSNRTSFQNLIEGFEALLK
Sequence of Proto-oncogene tyrosine-protein kinase Src (Homo sapiens) (P12931 2-536 limits assumed): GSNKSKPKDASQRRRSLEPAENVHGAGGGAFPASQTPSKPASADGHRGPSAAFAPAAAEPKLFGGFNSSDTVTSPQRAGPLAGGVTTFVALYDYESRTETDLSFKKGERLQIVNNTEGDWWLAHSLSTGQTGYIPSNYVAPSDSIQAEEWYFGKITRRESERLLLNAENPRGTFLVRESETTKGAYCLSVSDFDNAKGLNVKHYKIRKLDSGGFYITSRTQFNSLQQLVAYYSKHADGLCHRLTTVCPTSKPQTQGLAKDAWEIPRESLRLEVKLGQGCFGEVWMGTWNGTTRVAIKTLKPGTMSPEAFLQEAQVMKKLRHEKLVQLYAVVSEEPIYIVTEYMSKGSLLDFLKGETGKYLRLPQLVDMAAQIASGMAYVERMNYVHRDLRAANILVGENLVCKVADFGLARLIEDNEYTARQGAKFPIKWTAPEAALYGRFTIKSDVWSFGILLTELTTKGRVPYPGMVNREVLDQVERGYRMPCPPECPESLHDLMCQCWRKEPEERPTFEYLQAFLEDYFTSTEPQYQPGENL
Sequence of Platelet-derived growth factor receptor beta (Homo sapiens) (P09619 whole entry): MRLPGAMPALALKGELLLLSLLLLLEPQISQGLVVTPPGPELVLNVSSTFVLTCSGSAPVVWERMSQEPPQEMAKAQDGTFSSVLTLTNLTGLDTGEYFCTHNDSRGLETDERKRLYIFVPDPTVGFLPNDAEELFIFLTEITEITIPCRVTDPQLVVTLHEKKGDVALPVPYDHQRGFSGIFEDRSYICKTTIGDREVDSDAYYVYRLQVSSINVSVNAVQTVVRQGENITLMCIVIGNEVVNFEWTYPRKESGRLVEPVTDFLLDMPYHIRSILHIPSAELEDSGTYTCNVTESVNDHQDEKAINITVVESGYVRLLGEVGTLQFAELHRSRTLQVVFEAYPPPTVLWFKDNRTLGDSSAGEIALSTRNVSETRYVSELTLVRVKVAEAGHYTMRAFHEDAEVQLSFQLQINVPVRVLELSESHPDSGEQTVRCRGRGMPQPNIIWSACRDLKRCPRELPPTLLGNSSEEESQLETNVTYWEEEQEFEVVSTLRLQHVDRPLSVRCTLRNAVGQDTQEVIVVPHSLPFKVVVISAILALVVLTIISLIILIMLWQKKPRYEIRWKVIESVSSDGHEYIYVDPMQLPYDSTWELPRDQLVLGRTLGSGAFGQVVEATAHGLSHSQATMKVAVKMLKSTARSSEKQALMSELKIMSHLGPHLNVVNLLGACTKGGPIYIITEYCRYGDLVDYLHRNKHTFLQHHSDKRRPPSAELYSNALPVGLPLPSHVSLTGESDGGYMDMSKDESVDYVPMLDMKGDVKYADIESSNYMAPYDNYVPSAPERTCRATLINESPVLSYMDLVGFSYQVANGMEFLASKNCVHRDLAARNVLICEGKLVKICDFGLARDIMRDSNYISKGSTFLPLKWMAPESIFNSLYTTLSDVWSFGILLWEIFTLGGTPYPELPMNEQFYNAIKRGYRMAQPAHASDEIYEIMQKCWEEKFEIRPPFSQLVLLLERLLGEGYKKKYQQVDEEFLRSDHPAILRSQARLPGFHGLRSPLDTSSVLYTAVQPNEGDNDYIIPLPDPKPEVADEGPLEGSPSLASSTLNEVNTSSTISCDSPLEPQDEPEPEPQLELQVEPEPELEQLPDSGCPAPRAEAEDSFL
Sequence of Mitogen-activated protein kinase 3 (Homo sapiens) (P27361 whole entry): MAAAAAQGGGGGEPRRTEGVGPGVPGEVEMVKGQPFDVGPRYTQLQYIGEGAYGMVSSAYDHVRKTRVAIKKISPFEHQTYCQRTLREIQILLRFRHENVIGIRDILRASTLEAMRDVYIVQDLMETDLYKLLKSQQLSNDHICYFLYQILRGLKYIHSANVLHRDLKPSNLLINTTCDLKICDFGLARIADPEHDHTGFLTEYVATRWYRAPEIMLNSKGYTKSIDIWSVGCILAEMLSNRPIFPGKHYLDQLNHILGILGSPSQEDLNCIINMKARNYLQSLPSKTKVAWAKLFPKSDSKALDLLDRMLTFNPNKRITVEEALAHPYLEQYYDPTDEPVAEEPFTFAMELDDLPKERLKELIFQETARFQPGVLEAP

`CN(CC(=O)N(Cc1ccc(C2CCCCC2)cc1)c1ccc(C(=O)O)c(F)c1)S(=O)(=O)c1c(F)c(F)c(F)c(F)c1F` showed a Ki [1] of 10 µM, an IC50 [2] of 202 nM and an IC50 [3] of 592 nM. The IC50 [4] was 214 nM, the IC50 [5] was 100 nM and the IC50 (cells) was 90 nM. The IC50 [6] was 438 nM.

For `CCOC(=O)C(=O)Nc1ccc(N(Cc2ccc(C3CCCCC3)cc2)C(=O)CN(C)S(=O)(=O)c2c(F)c(F)c(F)c(F)c2F)cc1`, the inhibition [1] was “inactive”.

In the case of `CN(CC(=O)N(Cc1ccc(C2CCCCC2)cc1)c1ccccc1)S(=O)(=O)c1c(F)c(F)c(F)c(F)c1F`, the inhibition [1] is reported as “inactive”.

With `CN(CC(=O)N(Cc1ccc(C2CCCCC2)cc1)c1ccc(C(=O)OCOC(=O)C(C)(C)C)cc1)S(=O)(=O)c1c(F)c(F)c(F)c(F)c1F` the inhibition [1] was “inactive”.

In the case of `CCOP(=O)(Cc1ccc(N(Cc2ccc(C3CCCCC3)cc2)C(=O)CN(C)S(=O)(=O)c2c(F)c(F)c(F)c(F)c2F)cc1)OCC`, the inhibition [1] is reported as “inactive”.

For `CC(=O)OCOC(=O)c1ccc(N(Cc2ccc(C3CCCCC3)cc2)C(=O)CN(C)S(=O)(=O)c2c(F)c(F)c(F)c(F)c2F)cc1`, the inhibition [1] was “inactive”.

In the case of `CN(CC(=O)N(Cc1ccc(C2CCCCC2)cc1)c1ccc(C(=O)O)cc1)S(=O)(=O)c1c(F)c(F)c(F)c(F)c1F`, the inhibition [7] is reported as “Active”, the inhibition [8] is reported as “inactive” and the inhibition [9] is reported as “inactive”. For the same molecule, the inhibition (Homo sapiens [10]) was “Active”, the inhibition (Mus musculus) was “Active” and the IC50 [2] was 102 nM. The inhibition [11] was “inactive”, the inhibition [12] was 35% and the Activity [13] was “Non-toxic”. The IC50 [14] was 430 nM, the inhibition [15] was “inactive” and the inhibition [16] was “inactive”. For the same molecule, the Activity (BT73 [17]) was “Active”, the inhibition [18] was “inactive” and the Activity (BT73 [19]) was “Active”. For the same molecule, the IC50 [3] was 234 nM, the inhibition [20] was “Active” and the TGI (BT73 [21]) was “Active”. The inhibition [22] was 50%, the IC50 [4] was 106 nM and the IC50 [5] was 100 nM. For the same molecule, the inhibition [23] was “inactive”, the Activity (Homo sapiens [24]) was “Active” and the inhibition [25] was “inactive”. The inhibition (Homo sapiens [26]) was “inactive”, the Activity [27] was “Non-toxic” and the IC50 (cells) was 66 nM. The inhibition [28] was 50%, the IC50 [29] was 1030 nM and the inhibition [30] was “inactive”. The IC50 [6] was 162 nM, the inhibition [31] was “inactive” and the inhibition [32] was “inactive”. For the same molecule, the Kd [33] was 464 nM, the inhibition (Homo sapiens [34]) was “inactive” and the inhibition [35] was “inactive”.
